A selection: hits, their analogues and other compounds. The true share with any hit is near 3.1%.
ATG4B inhibitor = inhibitors of human ATG4B cysteine protease; ATG4B cleavage of LC3-PLA2, NBD-HPC fluorescence, 1 h; inhibition, % at 8.33 µM; hit rate 0.51% among 340,000; in the data active means inhibition above about 40%
CSN inh = blocks human CSN-mediated cullin deneddylation. Q92905. Purified CSN, SCF-Nedd8-OG deneddylation, fluorescence polarization. inhibition, % at 12.5 µM. hit rate 0.38% among 360,000. AID 651999;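 active means pattern-corrected inhibition above about 35%, with an unprinted fluorescence ratio check between 0.5 and 1.5, limit read from the data, passing the limit was not always enough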
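assay system = purified human Csn5 enzyme expressed in HEK293T cells | amount = 0.24 nM enzyme | buffer or medium = Tris/NaCl/DTT buffer, pH 7.5 | reagent = 10 nM SCFSkp2-Nedd8OG | compound = one concentration, 12.5 µM, 0.25% DMSO | times = 90 min reaction at room temperature | signal = FP | read-out basis = % inhibition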
MBD2 inh = MBD2-methylated oligo binding inhibition; Q9UBB5; TR-FRET, MBD2 binding to methylated oligonucleotide; inhibition, % at 4.4 µM; hit rate 0.31% among 370,000; AID 686964; in the data active means inhibition above about 13%
LEDGF integ inh = blocks HIV-1 LEDGF/p75-dependent DNA integration; TR-FRET IN-LEDGF/p75 DNA integration, Eu/Cy5; AID 743269; hit rate 0.64% among 370,000; inhibition, % at 3.7 µM;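 active means inhibition above the screen-wide mean plus 3 SD, cut at about 13% in these data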;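 further: signal is the Cy5 over europium emission ratio at 671 and 618 nm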
rCAG binder = r(CAG) repeat RNA binding. AID 651821. hit rate 1.3% among 370,000. TO-PRO-1 dye displacement fluorescence. inhibition, % at 3 µM;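 active means inhibition above the plate cutoff, the mean of all test compounds on that plate plus 3 SD, cut at about 35% in these data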;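 further: higher means more dye released from RNA so lower well fluorescence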
UHRF1 MBD2 ctr = UHRF1 methyl-DNA binding inhibition; Q96T88; UHRF1 binding to methylated oligo, TR-FRET; inhibition, % at 4.4 µM; hit rate 0.75% among 370,000; AID 687016; in the data active means inhibition above about 21%;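 further: UHRF1 SRA domain binding a hemimethylated CpG hairpin DNA probe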
Target sequence (Q96T88 whole entry, looked up, the tested form may be a part): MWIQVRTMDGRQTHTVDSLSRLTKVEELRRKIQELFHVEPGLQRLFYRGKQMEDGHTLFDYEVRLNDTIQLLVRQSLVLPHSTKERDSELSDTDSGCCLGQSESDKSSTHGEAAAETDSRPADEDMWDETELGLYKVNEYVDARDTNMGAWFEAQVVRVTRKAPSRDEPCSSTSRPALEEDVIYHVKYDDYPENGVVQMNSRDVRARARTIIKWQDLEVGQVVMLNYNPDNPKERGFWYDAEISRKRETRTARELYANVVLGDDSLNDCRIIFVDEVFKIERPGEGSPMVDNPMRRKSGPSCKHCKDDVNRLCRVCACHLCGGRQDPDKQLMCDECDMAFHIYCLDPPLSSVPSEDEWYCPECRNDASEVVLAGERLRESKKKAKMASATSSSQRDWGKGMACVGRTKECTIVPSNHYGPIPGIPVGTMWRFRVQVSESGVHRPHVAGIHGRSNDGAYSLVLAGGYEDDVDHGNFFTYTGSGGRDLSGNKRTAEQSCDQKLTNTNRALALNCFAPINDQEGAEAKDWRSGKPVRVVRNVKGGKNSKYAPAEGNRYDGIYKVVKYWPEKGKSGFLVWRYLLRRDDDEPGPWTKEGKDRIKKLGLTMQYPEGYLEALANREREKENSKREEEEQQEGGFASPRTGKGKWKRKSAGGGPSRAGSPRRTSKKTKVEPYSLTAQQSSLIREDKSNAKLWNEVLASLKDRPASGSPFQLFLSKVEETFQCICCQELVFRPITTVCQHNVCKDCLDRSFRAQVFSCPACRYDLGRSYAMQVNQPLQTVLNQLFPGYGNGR
rCAG binder conf = r(CAG) RNA repeat binding, confirmation; shares compounds with rCAG binder; inhibition, % at 3 µM; TO-PRO-1 dye displacement fluorescence; AID 652065; hit rate 70% among 4,300;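 active means inhibition above a per-plate cutoff, the mean inhibition of sample wells plus 3 SD, cut at about 35% in these data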;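 further: loss of TO-PRO-1 fluorescence as compound displaces dye from 1x1 AA loop RNA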
dCAG dye counter = disrupts DNA CAG TO-PRO-1 complex, flagging rCAG hits; shares compounds with rCAG binder; d(CAG) DNA oligo TO-PRO-1 dye displacement, fluorescence; inhibition, % at 3 µM; hit rate 94% among 4,300; AID 652068;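 active means inhibition above its plate's cutoff, the mean test-well inhibition plus 3 SD, cut at about 4.8% in these data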;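 further: hits displace the dye from DNA and so lower well fluorescence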
DNA CAG DR = disrupts DNA CAG TO-PRO-1 complex in dose response; shares compounds with rCAG binder; DNA CAG/GTC duplex TO-PRO-1 dye displacement fluorescence; IC50, µM; hit rate 20% among 250; AID 686960; in the data active means IC50 below about 10 µM
Hits are given with their value; – = inactive; · = no result shown; ! = a repeat was not active.

SMILES	ATG4B inhibitor	CSN inh	MBD2 inh	LEDGF integ inh	rCAG binder	UHRF1 MBD2 ctr	rCAG binder conf	dCAG dye counter	others
COc1ccc(/C=C/C(=O)NC(=S)Nc2ccc(S(=O)(=O)Nc3ccc(OC)nn3)cc2)cc1	–	–	–	–	70	–	66	33
CCn1c(NC(=O)c2ccccc2)nc2ccccc21	–	–	–	–	–	–	·	·
O=C(O)CN1C(=O)/C(=C\c2ccccc2OCc2ccc(Cl)cc2)SC1=S	–	–	–	–	74	–	84	47
Cn1nnnc1SCC(=O)N1CCCCC1	–	–	–	–	–	–	·	·
CC(C)(C)c1ccc(CC(=O)N2CCC2(C)C(=O)NS(=O)(=O)c2ccc(F)cc2F)cc1 (stereo unspecified)	·	–	–	–	41.4	–	–	6.1
O=S(=O)(Nc1ncccn1)c1ccc(NC(=S)N2CCN(c3cccc(C(F)(F)F)c3)CC2)cc1	–	–	–	–	49.9	–	58.6	15.6
CCn1c2ccccc2c2c3ncc4cccn4c3ccc21	–	–	–	–	39	–	55	25
COC(=O)[C@]12C[C@H](CC(=O)NCc3ccc(OC)c(OC)c3)C(=O)N(CCc3ccc(OC)c(OC)c3)C1=C[C@H](C1CCCC1)O[C@@H]2C	·	·	–	–	–	–	·	·
CC1(C(=O)NS(=O)(=O)c2ccc(Cl)s2)CCN1C(=O)Cc1ccc(Cl)cc1Cl (stereo unspecified)	·	–	–	–	39.8	–	40.3	11.2
COCCCNC(=O)C[C@H]1C[C@@]2(C(=O)OC)C(=C[C@H](C(C)(C)C)O[C@@H]2C)N(Cc2cccc3ccccc23)C1=O	·	·	–	–	–	–	·	·
C=CCN1C(=O)[C@@H](CC(=O)NCCC(C)C)[C@]2(C(=O)OCC)CCCCC/C=C/12	·	·	–	–	–	–	·	·
COCCNC(=O)Nc1ccc2nc(-c3cccs3)c(-c3cccs3)nc2c1	–	–	–	–	–	–	·	·
CCc1nonc1NC(=O)c1oc2cc(C)c(C)cc2c1C	–	–	–	–	–	–	·	·
C=CCNc1nc2ccccc2nc1NS(=O)(=O)c1ccc(Br)cc1	–	–	–	–	49	–	42	9.8
CCC/C(C#Cc1cc(OC)cc(OC)c1)=C1/c2ccccc2C(=O)N1c1ccccc1	–	–	–	–	–	–	·	·
N#Cc1c(-c2ccc(Cl)cc2)cc(-c2cccs2)nc1SCC(=O)O	–	–	–	–	65.5	–	61.9	24.9
O=C(Nc1sc2c(c1C(=O)O)CCCC2)c1ccc(Cl)cc1	–	–	–	–	69	–	50	14
O=C(O)CCN1C(=O)/C(=C\c2cccc(Oc3ccccc3)c2)SC1=S	–	–	–	–	62	–	78	35
O=C(O)CN1C(=O)/C(=C\c2cccc(OCc3ccc(F)cc3)c2)SC1=S	–	–	–	–	81	–	80	44
NC(C(=O)O)C1ON=C(Cl)C1O (stereo unspecified)	–	–	–	–	40.8	–	–	–
O=C(O)COc1ccccc1/C=C1\SC(=Nc2ccc(F)cc2)N(c2ccc(F)cc2)C1=O	–	–	–	–	40	–	65	24
O=C(NCCc1ccccc1F)c1ccc2c(c1)ncn2C1CCCCC1	·	·	–	–	–	–	·	·
O=C(O)c1cccc2c1C(=O)c1ccc(-c3ccc(OC(F)(F)F)cc3)cc1S2(=O)=O	–	–	–	–	69	–	60	16
O=C(NC(=S)Nc1cccc2c(O)cccc12)c1ccccc1[N+](=O)[O-]	–	–	–	–	39.1	–	–	7.3
CCCCN(CC)C(=O)c1ccc(Cl)c(Cl)c1	–	–	–	–	–	–	·	·
SMILES	ATG4B inhibitor	CSN inh	MBD2 inh	LEDGF integ inh	rCAG binder	UHRF1 MBD2 ctr	rCAG binder conf	dCAG dye counter	others
CCOC(=O)C1=C(CC)Nc2ccccc2N/C1=N\S(=O)(=O)c1cc(Br)ccc1Br	–	–	–	–	63	–	59	21
CCOc1cc(/C=C2\C(=N)N3N=C(S(C)(=O)=O)SC3=NC2=O)ccc1OCCOc1cccc(OC)c1	–	–	–	–	49	–	92	73
COc1cc(/C=N/N=C2/NC(=O)C(CC(=O)O)S2)ccc1OCc1ccc(Cl)cc1 (stereo unspecified)	–	–	–	–	54.4	–	37.8	10.2
CCOC(=O)c1sc(NC(=O)Nc2ccc(Cl)cc2)nc1C	–	–	–	–	35.9	–	35.8	24.6
CCCCC(=O)Nc1nc(C)c(-c2csc(Nc3cc(Cl)ccc3OC)n2)s1	–	–	–	–	45	–	–	13
O=S1(=O)c2ccc(N3CC[C@H](O)C3)cc2O[C@H]2CCN1C2	·	·	–	–	–	–	·	·
COc1cc(NS(=O)(=O)c2ccc(NC(=O)COc3ccccc3C)cc2)nc(OC)n1	–	–	–	–	45	–	–	13
CCC(C)CNC(=O)CSc1nnc(-c2cccnc2)n1C1CCCCC1 (stereo unspecified)	·	·	–	–	–	–	·	·
O=C(O)c1ccc(S(=O)(=O)N(CCc2ccccc2)Cc2ccc(Cl)cc2)cc1	–	–	–	–	72	–	71	34	DNA CAG DR=–
COc1cccc(C(=O)/C=C/Nc2ccc(S(=O)(=O)Nc3onc(C)c3C)cc2)c1	–	–	–	–	–	–	·	·
COc1ccc(OC)c(/C=N/NC(=O)c2cc(-c3ccc(C)o3)nc3ccccc23)c1	–	–	–	–	45	–	–	13
O=C(O)c1cc(-c2ccc(/C=N/Nc3ccc([N+](=O)[O-])cn3)o2)ccc1Cl	–	–	–	–	–	–	·	·
CCCC1Nc2ccc(C(=O)O)cc2C2C=CCC12 (stereo unspecified)	–	–	·	·	·	·	·	·
CC1COCC(C)N1S(=O)(=O)c1ccc2c(c1)CCN2C(=O)C1CCC1 (stereo unspecified)	·	·	–	–	–	–	·	·
COCCCNC(=O)C[C@H]1C[C@@]2(C(=O)OC)C(=C[C@H](C3CCCC3)O[C@@H]2C)N(CCc2ccc(OC)c(OC)c2)C1=O	·	·	–	–	–	–	·	·
COc1ccc(N2CCN(CCCNC(=O)CCc3cccc(F)c3)CC2)cc1	·	·	–	–	–	–	·	·
CC1CCC(C(=O)NNC(=O)c2cc(-c3ccco3)[nH]n2)CC1 (stereo unspecified)	–	–	–	–	–	–	·	·

Screening data: PubChem, several laboratories
